Laboratory results taken from ChEMBL document CHEMBL3627716, “Structure-activity relationship studies of the lipophilic tail region of sphingosine kinase 2 inhibitors” (Bioorg Med Chem Lett, 2015).

Legend:
[1] = molecular target: T1, Sphingosine kinase 2 (Mus musculus) (UniProt Q9JIA7); assay: Inhibition of mouse recombinant SphK2 assessed as remaining enzyme activity at 10 uM using gamma[32P]ATP incubated for 20 mins by liquid scintillation counting method
T1 sequence (whole entry): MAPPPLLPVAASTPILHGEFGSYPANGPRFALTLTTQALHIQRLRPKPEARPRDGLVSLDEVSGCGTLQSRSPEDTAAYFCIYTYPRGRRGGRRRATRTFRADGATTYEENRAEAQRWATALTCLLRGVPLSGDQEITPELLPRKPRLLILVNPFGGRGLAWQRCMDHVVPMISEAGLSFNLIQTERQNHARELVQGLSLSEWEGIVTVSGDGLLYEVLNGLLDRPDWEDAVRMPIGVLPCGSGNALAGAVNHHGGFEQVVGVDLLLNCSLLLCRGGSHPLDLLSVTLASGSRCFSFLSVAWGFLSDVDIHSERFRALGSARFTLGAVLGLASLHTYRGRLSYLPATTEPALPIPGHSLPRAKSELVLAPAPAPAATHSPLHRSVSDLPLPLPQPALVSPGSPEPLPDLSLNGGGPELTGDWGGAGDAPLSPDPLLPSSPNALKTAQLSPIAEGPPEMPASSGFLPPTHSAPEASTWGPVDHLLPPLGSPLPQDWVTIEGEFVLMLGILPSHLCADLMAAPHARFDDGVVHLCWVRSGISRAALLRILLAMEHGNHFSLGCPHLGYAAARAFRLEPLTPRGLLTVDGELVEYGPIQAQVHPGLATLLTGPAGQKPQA
Procedure, shortened: (§1)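 Cell lysate containing recombinant mouse SphK2 incubated with sphingosine and γ-[³²P]ATP, with or without inhibitor, 20 min. Reactions extracted, ³²P-S1P separated by TLC and counted by liquid scintillation. Activity reported as ³²P-S1P formed; screened at 10 μM, with some compounds also assayed at 1 μM. Each value is the mean of two experiments.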

[2] = molecular target: T1, Sphingosine kinase 2 (Mus musculus); assay: Inhibition of mouse recombinant SphK2 assessed as remaining enzyme activity at 1 uM using gamma[32P]ATP incubated for 20 mins by liquid scintillation counting method; procedure, shortened: as §1

SMILES | Activity [1] [%] | Activity [2] [%]
N=C(N)N1CC[C@H]1c1nc(-c2ccc(-c3ccccc3)cc2)no1 | 91 | –
N=C(N)N1CCC[C@H]1c1nc(-c2ccc(I)cc2)no1 | 63 | –
N=C(N)N1CCC[C@H]1c1nc(-c2ccc(N3CCN(C(=O)C45CC6CC(CC(C6)C4)C5)CC3)cc2)no1 | 87 | –
N=C(N)N1CCC[C@H]1c1nc(-c2ccc(CCc3ccccc3)cc2)no1 | 70 | –
CCOCc1cc(C)cc(Cc2ccc(-c3noc([C@@H]4CCCN4C(=N)N)n3)cc2)c1 | 46 | 99
N=C(N)N1CCC[C@H]1c1nc(-c2ccc(N3CCN(Cc4ccccc4)CC3)cc2)no1 | 89 | –
CN1CCN(c2ccc(-c3noc([C@@H]4CCN4C(=N)N)n3)cc2)CC1 | 90 | –
CCCCCCCCCCCCCCCCc1noc([C@@H]2CCCN2C(=N)N)n1 | 52 | –
N=C(N)N1CCC[C@H]1c1nc(-c2ccc(N3CCN(C(=O)Cc4ccccc4)CC3)cc2)no1 | 86 | –
CC(C)CC(=O)N1CCN(c2ccc(-c3noc([C@@H]4CCCN4C(=N)N)n3)cc2)CC1 | 90 | –
N=C(N)N1CCC[C@H]1c1nc(-c2ccc(CS(=O)(=O)c3ccccc3)cc2)no1 | 88 | –
N=C(N)N1CC[C@H]1c1nc(-c2ccc(N3CCOCC3)cc2)no1 | 94 | –

Other lines, results leading:

Activity [1] [%] | Activity [2] [%] | SMILES
15 | 56 | CCCCCCCCCCCCc1ccc(-c2noc([C@@H]3CCCN3C(=N)N)n2)cc1
35 | 76 | CCCCCCc1ccc(-c2noc([C@@H]3CCCN3C(=N)N)n2)cc1
9 | 44 | CCCCCCCCc1ccc(-c2noc([C@@H]3CCCN3C(=N)N)n2)cc1
16 | 52 | CCCCCCCCCCCCCCc1ccc(-c2noc([C@@H]3CCCN3C(=N)N)n2)cc1
45 | 86 | CCCCCCc1ccc(-c2noc([C@@H]3CCN3C(=N)N)n2)cc1
12 | – | CCCCCCCCCCc1ccc(-c2noc([C@@H]3CCN3C(=N)N)n2)cc1
88 | – | CCCCCCCCc1noc([C@@H]2CCCN2C(=N)N)n1
9 | 46 | CCCCCCCCCCc1ccc(-c2noc([C@@H]3CCCN3C(=N)N)n2)cc1
57 | – | CCCCCCCCCCCCc1noc([C@@H]2CCCN2C(=N)N)n1
